High-throughput results deposited in PubChem BioAssay by several laboratories.
A selection: hits, their analogues and other compounds. The true share with any hit is near 4.6%.
p97 inhibitor = inhibitors of human p97 ATPase, primary screen, biochemical; Transitional endoplasmic reticulum ATPase (Homo sapiens), P55072; recombinant p97 ATPase, Kinase-Glo ATP luminescence, 3 h; inhibition, % at 8 µM; actives 0.42% (n = 220,000); AID 1481, 2009; in the data active means inhibition above about 15%
NF-kB expr up = activators of NF-kB expression in neurons, primary screen, cell-based, HTS. human neuronal cells, NF-kB reporter expression; active compounds read high. actives 1.6% (n = 190,000). fold change at 12.5 µM; in the data active means fold change above about 3.3
APP 5'UTR act = activators of APP 5'UTR luciferase reporter, primary screen, SH-SY5Y cells. actives 1% (n = 190,000). SH-SY5Y APP 5'UTR luciferase reporter, luminescence; zero percent = DMSO vehicle wells. activation, % at 2 µM;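 active means activation above a set limit, based on mean plus 3 SD of controls, cut at about 140% in these data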
Wee1 stabilizer = Wee1 degradation inhibitors, primary screen, cell-based, HeLa, Wee1K328M-luciferase, luminescence; reporter increase, % at 5 µM; HeLa Luc-Wee1K328M stability; 100% = proteasome inhibitor MG132 effect; AID 1321, 2008; actives 1.2% (n = 220,000); Wee1-like protein kinase (Homo sapiens), P30291;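 active means activation above the mean of all tested compounds plus 3 SD, set per screening run, cut at about 8.8% in these data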;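 further: cells exposed to compound for 20 h before luminescence read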
Target sequence (P30291 whole entry K328M): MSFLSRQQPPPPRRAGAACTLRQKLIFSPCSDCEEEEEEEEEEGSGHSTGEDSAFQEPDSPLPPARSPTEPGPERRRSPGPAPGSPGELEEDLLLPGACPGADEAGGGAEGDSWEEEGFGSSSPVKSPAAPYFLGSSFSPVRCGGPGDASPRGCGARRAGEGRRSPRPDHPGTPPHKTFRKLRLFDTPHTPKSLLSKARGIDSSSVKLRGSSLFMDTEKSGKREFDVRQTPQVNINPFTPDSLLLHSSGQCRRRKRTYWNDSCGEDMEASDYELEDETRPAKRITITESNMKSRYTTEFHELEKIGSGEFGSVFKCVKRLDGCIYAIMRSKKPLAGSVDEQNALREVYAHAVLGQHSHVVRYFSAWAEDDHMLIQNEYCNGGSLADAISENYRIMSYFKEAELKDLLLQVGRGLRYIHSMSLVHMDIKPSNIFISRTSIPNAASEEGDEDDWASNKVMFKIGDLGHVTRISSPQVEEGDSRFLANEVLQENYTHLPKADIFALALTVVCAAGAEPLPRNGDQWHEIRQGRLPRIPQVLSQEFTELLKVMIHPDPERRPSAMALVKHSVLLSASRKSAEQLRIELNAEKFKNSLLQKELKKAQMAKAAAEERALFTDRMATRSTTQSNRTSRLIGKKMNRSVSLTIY
STAT1 activator = STAT1 signaling activators, primary screen, cell-based, HTS, luciferase reporter; NIH 3T3 STAT1-luciferase reporter, IFN-gamma, luminescence; 100% = IFN-gamma alone, no compound; activation (% of control), % at 5.5 µM; actives 2.6% (n = 200,000); AID 932, 2007;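 active means activation above the screen-wide mean activation plus 3 SD, cut at about 130% in these data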
Mdm2 ligase inh = MDM2-luciferase reporter signal enhancers, primary screen, MDM2 E3 ligase inhibitor project, cell-based, luminescence, 1536-well; E3 ubiquitin-protein ligase Mdm2 (Homo sapiens), Q00987; cell-based MDM2 ubiquitination luciferase reporter, 2 h; 0 = plate control, 100 = twice control, blank-subtracted; signal enhancement, % at 5 µM; actives 0.11% (n = 210,000);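 active means signal enhancement of 30% or more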;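 further: luminescence tracks abundance of the self-degrading MDM2-luciferase fusion protein; higher signal means inhibition of MDM2 E3 ligase activity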
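Material: stable MDM2–luciferase fusion reporter cells / Quantity: 2000 cells/well / Dosing: single 5 µM compound dose, 0.2% final DMSO / Buffer or medium: DMEM / Schedule: 4 h cell settling then 2 h compound exposure, 37 °C / Detection: luminescence with SteadyLite reagent, 15 min at room temperature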
Numbers stand for hits; 0 = inactive; - = no result given.

SMILES | p97 inhibitor | NF-kB expr up | APP 5'UTR act | Wee1 stabilizer | STAT1 activator | Mdm2 ligase inh
COc1ccc2sc3ccccc3c(=O)c2c1 | 0 | 0 | 0 | 0 | 131.6 | 0
Oc1ccc(-c2nccc(-c3cccs3)n2)cc1 | 0 | 0 | 0 | 0 | 141 | 0
COc1ccc(Cc2nc(-c3cccs3)no2)cc1OC | 0 | 0 | 0 | 0 | 0 | 0
Cc1c(-c2ccccn2)c(=O)[nH]n1-c1ccc(F)cc1 | 0 | 3.8 | 0 | 0 | 0 | 0
CC1(C)CC2CC(C)(CN2C(=O)COC(=O)CNC(=O)c2ccc(Cl)c(Cl)c2)C1 (stereo not drawn) | 0 | 0 | 0 | 11 | 0 | 0
O=C(CSc1nnc(-c2ccncc2)o1)NC1C2CC3CC(C2)CC1C3 (stereo not drawn) | 0 | 0 | 0 | 0 | 0 | 0
O=C(COC(=O)CCC(=O)c1cccs1)Nc1ccccc1[N+](=O)[O-] | 0 | 0 | 0 | 0 | 0 | 0
Cc1ccc(-n2c(C)csc2=N)cc1 | 0 | 3.5 | 0 | 0 | 0 | 0
Oc1ccc(NC(=S)N=Nc2c(O)[nH]c3ccccc23)cc1 | 0 | 0 | 0 | 0 | 144.6 | 0
CC/C(O)=C1\C(=O)CCCC1=NCc1nc2ccccc2[nH]1 | 0 | 0 | 0 | 0 | 0 | 0
COC(=O)c1ccc(N=Cc2c(C(F)(F)F)[nH][nH]c2=O)cc1 | 0 | 0 | 0 | 0 | 0 | 0
O=C(NCCOc1ccccc1Cl)c1cc(F)c(F)cc1Cl | 0 | 3.8 | 0 | 0 | 130 | 0
O=C(/C=C/c1cccc(Oc2ccccc2)c1)N1CCOCC1 | 0 | 0 | 144.9 | 0 | 139.2 | 0
Cc1ccc(C(=O)CNc2cccc([N+](=O)[O-])c2)cc1 | 0 | 0 | 0 | 0 | 0 | 0
c1ccc2oc(SCc3cn4ccsc4n3)nc2c1 | 0 | 0 | 0 | 0 | 138.4 | 0
COc1cccc2sc(N(C)c3ccccc3)nc12 | 0 | 5.8 | 218 | 0 | 150 | 0
Cc1cc(NCCCN2CCOCC2)n2ncc(-c3ccccc3)c2n1 | 0 | 4.4 | 156 | 11 | 147 | 0
CCN(CC)S(=O)(=O)c1ccc2nc(NC(=O)c3ccco3)sc2c1 | 0 | 0 | 0 | 9.6 | 0 | -
Cc1ccc(S(=O)(=O)Cn2nnnc2CN2CCOCC2)cc1 | 0 | 0 | 0 | 11 | 0 | 0
NNc1nc2c(F)cccc2s1 | 0 | 0 | 142 | 0 | 146 | 0
CCCOC1CCCN(C(=O)CCc2nnc(Cc3cccc(C)c3)o2)C1 (stereo not drawn) | 0 | 0 | 0 | 0 | 143 | 0
CCOc1ccc2nc(NC(=O)c3cccnc3)sc2c1 | 0 | 0 | 0 | 0 | 132 | 0
CCOc1cnc(-c2ccc(OC)cc2)o1 | 0 | 0 | 0 | 0 | 135 | 0
COc1ccc(OC)c(C(=O)Cn2nnc3ccccc3c2=O)c1 | 0 | 0 | 0 | 0 | 0 | 0
O=c1c2sc(-c3ccccc3)cc2nc2n1CCCCC2 | 0 | - | - | 9.9 | - | 0
SMILES | p97 inhibitor | NF-kB expr up | APP 5'UTR act | Wee1 stabilizer | STAT1 activator | Mdm2 ligase inh
O=C(N/N=C\C=C\c1ccc2c(c1)OCO2)C1COc2ccccc2O1 (stereo not drawn) | 0 | 0 | 0 | 9.3 | 0 | 0
CN(C)c1ccc(N=Cc2ccco2)cc1 | 0 | 0 | 153 | 0 | 150 | 0
O=c1c2ccccc2nnn1COc1ccc(F)cc1Cl | 0 | 0 | 0 | 0 | 143.8 | 0
COc1ccc(Nc2nc3ccccc3c(=O)s2)c(OC)c1 | 0 | 0 | 0 | 0 | 0 | 0
CCCCNC(=O)Cn1cnc([N+](=O)[O-])n1 | 0 | 0 | 0 | 0 | 0 | 0
COc1ccc(-c2cc(C(F)(F)F)nc(-n3cc(Cl)cn3)n2)cc1 | 0 | 0 | 0 | 0 | 0 | 0
O=C(Nc1ccc(N=Nc2ccccc2)cc1)c1ccc(Cl)cc1Cl | 0 | 0 | 0 | 0 | 0 | 0
CCN(CC)c1ccc(/C=N/NC(=O)c2c[nH]c3ccccc23)cc1 | 0 | 0 | 0 | 0 | 0 | 0
COc1ccc(CN2C(=O)c3ccccc3C2C(=O)NC2CCCC(C)C2C)c(OC)c1 (stereo not drawn) | 0 | 0 | 0 | 0 | 0 | 0
O=C(/C=C/Nc1ccccc1Oc1ccccc1)c1ccco1 | 0 | 0 | 0 | 0 | 0 | 0
Cc1ccc(C)c(Sc2ccc(NC(=O)CCl)cc2)c1 | 0 | 0 | 0 | 16 | 0 | 0
COC(=O)C1=NNC2(c3ccc(C)cc3)C(=O)N(c3ccc(C)cc3)C(=O)C12 (stereo not drawn) | 0 | 0 | 0 | 0 | 0 | 0
N#Cc1c(-c2ccccc2)c(-c2ccccc2)nn(CC(=O)NNC(=O)Nc2ccccc2)c1=O | 0 | 0 | 0 | 0 | 0 | 0
CCCc1cc(C(=O)Nc2nccs2)cs1 | 0 | 6.71 | 152.0 | 0 | 129.5 | 0
CCCCN1C2CCCC1CC(NC(=O)N(C(C)C)C(C)C)C2 (stereo not drawn) | 0 | - | 0 | 0 | 0 | -
Cc1ccc(-c2nc(-c3cccnc3)no2)cc1 | 0 | 6.3 | 0 | 0 | 0 | 0
Cc1cc(Cl)c(S(=O)(=O)Nc2cccc(O)c2)cc1OCC(N)=O | 0 | 0 | 0 | 9.9 | 0 | 0
CN(C)CCN(Cc1ccccc1)c1nccc(N(C)C)c1C#N | 0 | 0 | 0 | 0 | 0 | 0
S=C(Nc1ccccc1Cl)N1CCC(c2ccccc2)C1 (stereo not drawn) | 0 | 3.4 | 0 | 0 | 148 | -
NC(=O)c1ccc(NC(=O)Cn2c(=O)n(-c3ccccc3)c(=O)c3oc4ccccc4c32)cc1 | 0 | 0 | 0 | 9.9 | 0 | 0
COc1cccc(-c2nc(-c3ccccc3)no2)c1 | 0 | 7.3 | 0 | 0 | 150 | 0
Nc1ccc(N2CCN(c3ccc(Cl)c(Cl)c3)CC2)cc1 | 0 | 3.4 | 0 | 0 | 0 | 0
CN(C)c1cc(C(F)(F)F)nc(-c2ccccn2)n1 | 0 | 0 | 0 | 0 | 0 | 31.1
Cn1c(-c2cccs2)nc2ccccc21 | 0 | 0 | 0 | 0 | 142 | 0
CCC(C)[C@H](NC(=O)NCC1CCCO1)C(=O)OC (stereo partly drawn) | 0 | 0 | 0 | 0 | 0 | 0
COc1ccc(-c2nn(-c3ccccc3)cc2/C=C(/C#N)C(N)=O)cc1[N+](=O)[O-] | 0 | 0 | 0 | 0 | 0 | 0
O=C(Nc1nnc(-c2ccc(Cl)cc2)o1)Nc1ccccc1F | 0 | - | - | 12.8 | - | -
Cc1nc2c(C(=O)N3CCN(C)CC3)cnn2c(C)c1Cc1ccc(Cl)cc1 | 0 | 0 | - | 0 | 0 | 0
CCOC(=O)c1cc2c(s1)-c1ccccc1CC2 | 0 | 0 | 0 | 0 | 131 | 0
Cc1ccc(S(=O)(=O)CC(=O)c2ccc3c(c2)OCCO3)cc1 | 0 | - | - | 0 | - | 0
